Reference: ChEMBL document CHEMBL2146480, “Discovery of Phenylaminopyridine Derivatives as Novel HIV-1 Non-nucleoside Reverse Transcriptase Inhibitors” (ACS Med Chem Lett, 2012)
Converted amounts (≈) assume the structure as drawn.

Tests used:
[1] = system: Human immunodeficiency virus 1; assay: Antiviral activity against wild type HIV1 LAI infected in human CEM174 cells assessed as inhibition of viral replication preincubated for 1 hr prior to viral infection measured after 5 days; type: functional, organism-based; settings: Human immunodeficiency virus 1, LAI
[2] = Cytotoxicity against human CEM174 cells assessed as cell viability; type: cell-based
Outline: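 Values are geometric means of two determinations, each within 25% of the mean.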

[3] = Solubility of the compound in distilled water at pH 7.4; type: physicochemical
[4] = molecular target: Human immunodeficiency virus type 1 reverse transcriptase (Human immunodeficiency virus 1, UniProt Q72547, K103N); assay: Inhibition of RNA-dependent DNA polymerase activity of N-terminal His6x-tagged HIV 1 reverse transcriptase K103N mutant expressed in Escherichia coli (DE3) rosetta cells preincubated for 30 mins by SPA assay
[5] = molecular target: Human immunodeficiency virus type 1 reverse transcriptase (Human immunodeficiency virus 1, UniProt Q72547); assay: Inhibition of RNA-dependent DNA polymerase activity of wild type N-terminal His6x-tagged HIV 1 reverse transcriptase p66/p51 expressed in Escherichia coli (DE3) rosetta cells preincubated for 30 mins by SPA assay
[6] = molecular target: Human immunodeficiency virus type 1 reverse transcriptase (Human immunodeficiency virus 1, UniProt Q72547, Y181C); assay: Inhibition of RNA-dependent DNA polymerase activity of N-terminal His6x-tagged HIV 1 reverse transcriptase Y181C mutant expressed in Escherichia coli (DE3) rosetta cells preincubated for 30 mins by SPA assay
[7] = Solubility of the compound in distilled water; type: physicochemical
Outline: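 Solubility was measured on the HCl salt in distilled water.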

[8] = AUC in rat 9.44 mg/kg, po; type: ADME, organism-based; parameters: dose 9.44 mg/kg, route oral; settings: plasma
Outline: (§1)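 Rats given a single iv dose of 0.94 mg/kg and a single oral dose of 9.44 mg/kg. Both iv and po formulations were 1.0 mg/mL in 20% HP-β-CD. Vd, oral AUC, F, clearance and t1/2 were derived from plasma exposure.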

[9] = Solubility of the compound in distilled water at pH 2.1; type: physicochemical
[10] = Clearance in rat at 0.94 mg/kg, iv and 9.44 mg/kg, po; type: ADME, organism-based; settings: in vivo; outline: as §1
[11] = Volume of distribution in rat at 0.94 mg/kg, iv and 9.44 mg/kg, po; type: ADME, organism-based; settings: in vivo; outline: as §1
[12] = Induction of CYP3A4 mRNA expression in human Fa2N-4 cells up to 10 uM after 24 hrs; type: ADME, cell-based; settings: fa2n-4, 24 h
[13] = Half life in rat at 0.94 mg/kg, iv and 9.44 mg/kg, po; type: ADME, organism-based; settings: in vivo; outline: as §1
[14] = Oral bioavailability in rat at 9.44 mg/kg; type: ADME, organism-based; settings: in vivo; outline: as §1
[15] = Half life in rat at 1.10 mg/kg, iv and 10.7 mg/kg, po; type: ADME, organism-based; settings: in vivo
Outline: (§2)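 Both routes were formulated at 1.0 mg/mL in 50% PEG. Parameters reported are Vd, AUCpo, oral bioavailability, clearance and half-life.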

[16] = Oral bioavailability in rat at 10.7 mg/kg; type: ADME, organism-based; settings: in vivo; outline: as §2
[17] = Clearance in rat at 1.10 mg/kg, iv and 10.7 mg/kg, po; type: ADME, organism-based; settings: in vivo, 1.1 mg/kg; outline: as §2
[18] = AUC in rat at 10.7 mg/kg, po; type: ADME, organism-based; parameters: dose 10.7 mg/kg, route oral; settings: plasma; outline: as §2
[19] = Volume of distribution in rat at 1.10 mg/kg, iv and 10.7 mg/kg, po; type: ADME, organism-based; settings: in vivo, 1.1 mg/kg; outline: as §2
[20] = Volume of distribution in rat at 1.19 mg/kg, iv and 10.9 mg/kg, po; type: ADME, organism-based; settings: in vivo
Outline: (§3)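 The iv and po formulation was 1.0 mg/mL in 40% PEG. Vd, AUCpo, F, clearance and t1/2 were derived.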

[21] = Half life in rat at 1.19 mg/kg, iv and 10.9 mg/kg, po; type: ADME, organism-based; settings: in vivo; outline: as §3
[22] = Clearance in rat at 1.19 mg/kg, iv and 10.9 mg/kg, po; type: ADME, organism-based; settings: in vivo; outline: as §3
[23] = AUC in rat at 10.9 mg/kg, po; type: ADME, organism-based; parameters: dose 10.9 mg/kg, route oral; settings: plasma; outline: as §3
[24] = Oral bioavailability in rat at 10.9 mg/kg; type: ADME, organism-based; settings: in vivo; outline: as §3
[25] = system: Human immunodeficiency virus 1; assay: Resistant ratio of IC50 for HIV 1 reverse transcriptase Y181C mutant to IC50 for wild type HIV 1 reverse transcriptase
Outline: (§4)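 Fold resistance is IC50 against the mutant RT divided by IC50 against wild-type RT. Both IC50s come from the RNA-dependent DNA polymerase inhibition assay, each taken as the geometric mean of two determinations.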

[26] = system: Human immunodeficiency virus type 1 reverse transcriptase (Human immunodeficiency virus 1), Q72547 [UNDEFINED MUTATION]; assay: Resistant ratio of IC50 for HIV 1 reverse transcriptase K103N mutant to IC50 for wild type HIV 1 reverse transcriptase; outline: as §4
[27] = molecular target: Voltage-gated inwardly rectifying potassium channel KCNH2 (Homo sapiens, UniProt Q12809); assay: Inhibition of recombinant human ERG channel IKr expressed in CHO cells by patch clamp assay
Chain of Voltage-gated inwardly rectifying potassium channel KCNH2 (Q12809 whole entry): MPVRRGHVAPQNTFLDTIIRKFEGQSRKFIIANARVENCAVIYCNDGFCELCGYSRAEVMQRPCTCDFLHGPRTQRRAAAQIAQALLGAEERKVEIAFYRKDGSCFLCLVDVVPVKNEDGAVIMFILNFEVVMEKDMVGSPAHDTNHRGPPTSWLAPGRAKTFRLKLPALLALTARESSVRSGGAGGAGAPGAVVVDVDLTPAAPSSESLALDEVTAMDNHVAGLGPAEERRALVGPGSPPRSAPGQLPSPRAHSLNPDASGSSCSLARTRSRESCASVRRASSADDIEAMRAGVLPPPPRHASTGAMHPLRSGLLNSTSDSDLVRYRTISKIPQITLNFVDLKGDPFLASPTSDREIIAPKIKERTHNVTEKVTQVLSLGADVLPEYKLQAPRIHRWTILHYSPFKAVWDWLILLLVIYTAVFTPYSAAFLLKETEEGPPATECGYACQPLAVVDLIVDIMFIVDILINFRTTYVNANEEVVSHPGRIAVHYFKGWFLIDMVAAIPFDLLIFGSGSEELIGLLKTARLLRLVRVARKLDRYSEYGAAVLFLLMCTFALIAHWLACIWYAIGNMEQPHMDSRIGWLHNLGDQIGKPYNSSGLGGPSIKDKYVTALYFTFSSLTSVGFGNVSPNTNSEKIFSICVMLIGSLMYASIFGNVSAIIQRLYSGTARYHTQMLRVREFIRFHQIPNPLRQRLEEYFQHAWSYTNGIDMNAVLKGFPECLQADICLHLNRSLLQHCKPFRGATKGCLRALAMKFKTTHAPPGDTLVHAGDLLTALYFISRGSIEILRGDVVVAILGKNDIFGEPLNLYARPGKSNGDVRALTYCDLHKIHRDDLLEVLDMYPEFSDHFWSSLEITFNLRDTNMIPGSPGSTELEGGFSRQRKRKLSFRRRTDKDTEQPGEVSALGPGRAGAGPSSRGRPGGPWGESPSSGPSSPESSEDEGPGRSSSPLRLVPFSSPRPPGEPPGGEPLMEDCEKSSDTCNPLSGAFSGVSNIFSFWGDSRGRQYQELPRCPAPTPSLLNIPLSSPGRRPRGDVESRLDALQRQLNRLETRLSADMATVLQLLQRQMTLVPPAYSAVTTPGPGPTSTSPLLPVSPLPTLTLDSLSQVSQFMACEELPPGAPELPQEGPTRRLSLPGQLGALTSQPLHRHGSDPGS

`Cc1ccccc1-c1cncc(NCc2cc(-c3ccccc3)[nH]n2)c1` gave an EC50 [1] of 1200 nM and a CC50 [2] of over 10000 nM.

`c1ccc(-c2cnnc(NCc3cc(-c4ccccc4)[nH]n3)n2)cc1` gave an EC50 [1] of 1290 nM and a CC50 [2] of over 10000 nM.

In the case of `Cc1ccccc1-c1cccc(NCc2cc(-c3ccccc3)[nH]n2)n1`, the EC50 [1] is reported as over 10000 nM and the CC50 [2] is reported as over 10000 nM.

Work on `Cc1ccnc2c1NC(=O)c1cccnc1N2C1CC1` [NEVIRAPINE] yielded an EC50 [1] of 150 nM and a CC50 [2] of over 10000 nM.

For `Cc1cc(C#N)ccc1-c1ccnc(NCc2n[nH]c3nc(F)ccc23)c1`, the EC50 [1] was 0.35 nM, the solubility [3] was 1.8 µM (≈ 0.645 µg/mL) and the IC50 [4] was 10 nM. For the same compound, the CC50 [2] was over 10000 nM, the IC50 [5] was 1.9 nM and the IC50 [6] was 7.7 nM.

Compound `Cc1cc(C#N)ccc1-c1ccnc(NCc2n[nH]c3nc(N)ccc23)c1.Cl` has a solubility [7] of over 4220 µM.

Work on `Cc1ccccc1-c1ccnc(NCc2cc(-c3ccccc3)[nH]n2)c1` yielded an EC50 [1] of 149 nM and a CC50 [2] of over 10000 nM.

Work on `Cc1cc(C#N)ccc1-c1ccnc(NCc2n[nH]c(-c3ccccn3)c2Cl)c1` yielded an EC50 [1] of 0.2 nM, a solubility [3] of 1.1 µM (≈ 0.441 µg/mL) and an IC50 [4] of 16 nM. It also gave an AUC [8] of 67 µM·h, a solubility [9] of 132 µM (≈ 52.9 µg/mL) and a CC50 [2] of over 10000 nM. It also gave a clearance [10] of 8.2 mL/min/kg, a Vd [11] of 1.1 L/kg and an IC50 [5] of 3 nM. For the same compound, the IC50 [6] was 7.9 nM, the Activity [12] was “Not Active” and the half-life [13] was 2 h. For the same compound, the bioavailability [14] was 127%.

`Cc1cccc(-c2cnnc(NCc3cc(-c4ccccc4)[nH]n3)n2)c1` showed an EC50 [1] of 2300 nM and a CC50 [2] of over 10000 nM.

`Cc1cc(C#N)ccc1-c1ccnc(NCc2n[nH]c(-c3ccccn3)c2Cl)c1.Cl` gave a solubility [7] of 100 µM.

For `Cc1cc(C#N)ccc1-c1cnnc(NCc2cc(-c3ccccc3)[nH]n2)n1`, the EC50 [1] was 1.7 nM and the CC50 [2] was over 10000 nM.

`Cc1cc(C#N)ccc1-c1ccnc(NCc2n[nH]c3nc(N)ccc23)c1` gave an EC50 [1] of 1.9 nM, a solubility [3] of 0.34 µM (≈ 0.121 µg/mL) and an IC50 [4] of 36 nM. The half-life [15] was 2.5 h, the solubility [9] was over 884 µM and the bioavailability [16] was 72%. The CC50 [2] was over 10000 nM, the clearance [17] was 14 mL/min/kg and the AUC [18] was 20 µM·h. The IC50 [5] was 5.9 nM, the Vd [19] was 1.26 L/kg and the IC50 [6] was 16 nM.

Compound `Cc1cc(C#N)ccc1-c1ccnc(NCc2n[nH]c3ncccc23)c1` has an EC50 [1] of 1.1 nM, a solubility [3] of 3.7 µM (≈ 1.26 µg/mL) and an IC50 [4] of 10 nM. For the same compound, the solubility [9] was over 881 µM, the CC50 [2] was over 10000 nM and the IC50 [5] was 1.2 nM. For the same compound, the IC50 [6] was 5.6 nM.

`Cc1cc(C#N)ccc1-c1cncc(NCc2cc(-c3ccccc3)[nH]n2)c1` gave an EC50 [1] of 16 nM and a CC50 [2] of over 10000 nM.

Work on `N#Cc1cc(Cl)cc(Oc2cc(OCc3n[nH]c4nc(N)ccc34)ccc2Cl)c1` yielded a CC50 [2] of over 10000 nM.

With `Cc1ccc(-c2cnnc(NCc3cc(-c4ccccc4)[nH]n3)n2)cc1` the EC50 [1] was over 10000 nM and the CC50 [2] was over 10000 nM.

In the case of `c1ccc(-c2cc(CNc3nncc(-c4cccc5ccccc45)n3)n[nH]2)cc1`, the EC50 [1] is reported as 265 nM and the CC50 [2] is reported as over 10000 nM.

`Cc1cccc(C)c1-c1cnnc(NCc2cc(-c3ccccc3)[nH]n2)n1` showed an EC50 [1] of 3.2 nM and a CC50 [2] of over 10000 nM.

For `Cc1ccccc1-c1ccnc(NCc2cc(-c3ccccc3)[nH]n2)n1`, the EC50 [1] was 366 nM and the CC50 [2] was over 10000 nM.

Compound `Cc1cc(C#N)ccc1-c1ccnc(NCc2n[nH]c(-c3ccccc3)c2Cl)c1` has an EC50 [1] of 6.8 nM, a solubility [3] of 2.1 µM (≈ 0.84 µg/mL) and an IC50 [4] of 11 nM. For the same compound, the solubility [9] was 45 µM (≈ 18 µg/mL), the CC50 [2] was over 10000 nM and the Vd [20] was 2.08 L/kg. It also gave a half-life [21] of 3.1 h, a clearance [22] of 8.7 mL/min/kg and an IC50 [5] of 5.1 nM. For the same compound, the AUC [23] was 34 µM·h, the IC50 [6] was 6.3 nM and the bioavailability [24] was 71%.

In the case of `Cc1cc(C#N)ccc1-c1ccnc(NCc2cc(-c3ccccn3)[nH]n2)c1`, the EC50 [1] is reported as 3.6 nM, the solubility [3] is reported as 0.71 µM (≈ 0.26 µg/mL) and the IC50 [4] is reported as 134 nM. It also gave a solubility [9] of over 545 µM, a Ratio IC50 [25] of 8.4 and a CC50 [2] of over 10000 nM. It also gave an IC50 [5] of 10 nM, an IC50 [6] of 84 nM and a Ratio IC50 [26] of 13. For the same compound, the IC50 [27] was 1100 nM.

For `Cc1ccccc1-c1cccc(NCc2cc(-c3ccccc3)[nH]n2)c1`, the EC50 [1] was 2200 nM and the CC50 [2] was over 10000 nM.

With `Cc1cc(C#N)ccc1-c1ccnc(NCc2cc(-c3ccccc3)[nH]n2)n1` the EC50 [1] was 4.3 nM and the CC50 [2] was over 10000 nM.

Compound `Cc1ccccc1-c1cnnc(NCc2cc(-c3ccccc3)[nH]n2)n1` has an EC50 [1] of 124 nM and a CC50 [2] of over 10000 nM.

With `Cc1cc(C#N)ccc1-c1ccnc(NCc2cc(-c3ccccc3)[nH]n2)c1` the EC50 [1] was 0.8 nM and the CC50 [2] was over 10000 nM.

For `Cc1ccccc1-c1cncc(NCc2cc(-c3ccccc3)[nH]n2)n1`, the EC50 [1] was 910 nM and the CC50 [2] was over 10000 nM.
